Test results as given in ChEMBL document CHEMBL4837220, “Development of tricyclic N-benzyl-4-hydroxybutanamide derivatives as inhibitors of GABA transporters mGAT1-4 with anticonvulsant, antinociceptive, and antidepressant activity” (Eur J Med Chem, 2021).
Activity calls are given as the source filed them.

Experiments:
[1] = target: T1, Sodium- and chloride-dependent GABA transporter 1 (Mus musculus, UniProt P31648); assay: Inhibition of mouse GAT1 expressed in human HEK293 cell line assessed as inhibition of [3H]GABA uptake measured after 40 mins by […]; assay type: cell-based
Mus musculus [2] = assay: Anticonvulsant activity in Albino Swiss (CD-1) mouse model of pilocarpine-induced status epilepticus assessed as reduction in latency to occurrence of status epilepticus at 100 mg/kg, […]; assay type: functional, organism-based
Mus musculus [3] = assay: Anticonvulsive activity in Albino Swiss (CD-1) mouse assessed as protection against pentylenetetrazole-induced seizure at 100 mg/kg, ip administered 60 mins prior to pentylenetetrazole challenge and measured for 30 mins; assay type: functional, organism-based
Outline: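 Male CD-1 mice were given test compound or vehicle i.p. and 60 min later PTZ 100 mg/kg s.c. Mice were observed singly for 30 min, recording latency to first seizure episode and number of seizure episodes. Analysis by one-way ANOVA with Dunnett; n = 10–12.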

Mus musculus [4] = assay: Anticonvulsant activity in Albino Swiss (CD-1) mouse assessed as tonic seizures at 100 mg/kg, ip measured after 0.2 secs by maximal electroshock seizure test; assay type: functional; details: time 0.2 sec, 5.556e-05 h
Outline: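 Male CD-1 mice (18–22 g), dosed i.p. 60 min before test. A 25 mA, 0.2 s stimulus was given via auricular electrodes. Endpoint was tonic hind limb extension, expressed as % of mice with extension per group; n = 6.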

Mus musculus [5] = assay: Anticonvulsant activity in CD-1 mouse assessed as elevation of seizure threshold at 100 mg/kg, ip measured by electroconvulsive threshold test relative to control; assay type: functional
GABA transporter 2 = target: T2, GABA transporter 2 (Mus musculus, UniProt P31651); assay: Inhibition of mouse GAT2 expressed in human HEK293 cell line assessed as inhibition of [3H]GABA uptake measured after 40 mins by […]; assay type: cell-based
T2 sequence (P31651 whole entry): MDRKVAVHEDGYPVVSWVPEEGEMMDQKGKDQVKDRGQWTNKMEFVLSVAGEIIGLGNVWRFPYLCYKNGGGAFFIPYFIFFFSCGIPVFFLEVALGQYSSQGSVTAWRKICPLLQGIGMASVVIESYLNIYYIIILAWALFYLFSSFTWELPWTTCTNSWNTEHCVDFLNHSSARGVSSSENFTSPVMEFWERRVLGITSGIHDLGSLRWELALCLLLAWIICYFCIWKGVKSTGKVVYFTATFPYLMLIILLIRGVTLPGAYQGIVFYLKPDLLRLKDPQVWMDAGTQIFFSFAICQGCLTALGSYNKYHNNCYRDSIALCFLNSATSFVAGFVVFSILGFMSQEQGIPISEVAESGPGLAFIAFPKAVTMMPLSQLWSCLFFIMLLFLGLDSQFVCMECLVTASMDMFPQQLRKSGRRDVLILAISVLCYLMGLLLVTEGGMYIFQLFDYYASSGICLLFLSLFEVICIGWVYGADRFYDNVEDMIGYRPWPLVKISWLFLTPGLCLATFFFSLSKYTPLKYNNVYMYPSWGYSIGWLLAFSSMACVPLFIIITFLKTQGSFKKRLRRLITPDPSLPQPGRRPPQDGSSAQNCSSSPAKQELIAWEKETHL

GABA transporter 4 = target: T3, GABA transporter 4 (Mus musculus, UniProt P31650); assay: Inhibition of mouse GAT4 expressed in human HEK293 cell line assessed as inhibition of [3H]GABA uptake measured after 40 mins by […]; assay type: cell-based
T3 sequence (P31650 whole entry): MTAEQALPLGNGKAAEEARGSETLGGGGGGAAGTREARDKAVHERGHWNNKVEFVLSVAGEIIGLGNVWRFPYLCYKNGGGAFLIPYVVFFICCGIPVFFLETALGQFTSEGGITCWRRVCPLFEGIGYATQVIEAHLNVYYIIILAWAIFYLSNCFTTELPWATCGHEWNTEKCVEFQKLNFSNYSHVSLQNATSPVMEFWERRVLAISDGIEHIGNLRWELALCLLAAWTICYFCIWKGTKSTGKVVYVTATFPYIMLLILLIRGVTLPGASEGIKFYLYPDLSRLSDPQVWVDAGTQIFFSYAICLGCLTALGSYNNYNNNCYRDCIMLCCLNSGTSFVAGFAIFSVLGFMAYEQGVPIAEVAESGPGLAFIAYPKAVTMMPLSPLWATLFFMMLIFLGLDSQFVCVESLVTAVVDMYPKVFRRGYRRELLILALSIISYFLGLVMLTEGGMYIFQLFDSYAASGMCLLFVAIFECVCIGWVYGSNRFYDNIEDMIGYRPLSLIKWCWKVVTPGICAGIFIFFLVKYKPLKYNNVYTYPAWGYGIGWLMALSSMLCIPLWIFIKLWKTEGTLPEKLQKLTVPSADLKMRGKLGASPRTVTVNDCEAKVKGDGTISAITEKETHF

[6] = Hepatotoxicity in human HepG2 cells at 25 uM incubated for 72 hrs by MTS assay; assay type: cell-based; details: hepg2, 72 h
Outline: (§1)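 Cells (HEK-293 or HepG2) were seeded at 0.7×10^4 per well and grown at 37 °C, 5% CO₂. Compounds at 0.1–100 µM were added in quadruplicate for 72 h, with 1% DMSO in medium as control. Viability was read by MTS absorbance at 492 nm. Analysis by one-way ANOVA with Bonferroni.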

[7] = Hepatotoxicity in human HepG2 cells at 50 uM incubated for 72 hrs by MTS assay; assay type: cell-based; details: hepg2, 72 h; outline: as §1
[8] = Hepatotoxicity in human HepG2 cells at 100 uM incubated for 72 hrs by MTS assay; assay type: cell-based; details: hepg2, 72 h; outline: as §1
HEK293 = assay: Cytotoxicity in human HEK293 cells assessed as reduction in cell viability at 1 uM incubated for 72 hrs by MTS assay; assay type: cell-based; details: hek293, 72 h; outline: as §1
Mus musculus [9] = assay: Antidepressant activity in Albino Swiss (CD-1) mouse assessed as reduction in immobility time at 8 mg/kg, ip measured for last 4 mins of 6 mins test by forced swim test relative to control; assay type: functional
Mus musculus [10] = assay: Anxiolytic-like activity in Albino Swiss (CD-1) mouse at 30 mg/kg, ip by four plate test; assay type: functional, organism-based
Outline: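 Male CD-1 mice were dosed i.p. 60 min before test. After 15 s habituation on a four-plate floor, a 60 s test followed. Each plate-to-plate crossing triggered a 0.8 mA, 0.5 s shock. The number of punished crossings was counted. Analysis by one-way ANOVA with Dunnett.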

Mus musculus [11] = assay: Anxiolytic-like activity in Albino Swiss (CD-1) mouse assessed as increase in time spent in open arm at 30 mg/kg, ip measured for 5 mins by elevated plus maze test; assay type: functional, organism-based
Outline: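 Male CD-1 mice were dosed i.p. 60 min before test. Each was placed in the centre of the plus maze facing a closed arm and video-recorded for 5 min. Measures were time in open arms and % open-arm entries of all entries. Analysis by one-way ANOVA with Dunnett; n = 7–10.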

[12] = Effect on locomotor activity in Albino Swiss (CD-1) mouse at 30 mg/kg, ip after 24 to 30 mins; assay type: ADME, organism-based; details: in vivo, time 24-30 min
Outline: (§2)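 Male CD-1 mice were habituated to activity cages for 15 min, then dosed i.p. 60 min before test. Light-beam crossings were counted over 30 min in 6-min bins (0–30 min). Analysis by repeated measures ANOVA with Bonferroni.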

[13] = target: Sodium- and chloride-dependent GABA transporter 1 (Mus musculus) (UniProt P31648); assay: Residual NO711 binding to mouse GAT1 expressed in human HEK293 cell line at 100 uM by MS binding assay relative to control
Mus musculus [14] = assay: Antidepressant-like activity in C57BL/6J mouse assessed as decrease in immobility time at 30 mg/kg, ip measured during last 4 mins of 6 mins test by tail suspension test
Mus musculus [15] = assay: Antinociceptive activity in Albino Swiss (CD-1) mouse model of formalin-induced paw edema at 30 mg/kg, ip pre-treated for 30 mins followed by formalin-stimulation and measured for 15 to 30 mins by formalin test
Mus musculus [16] = assay: Antinociceptive activity in Albino Swiss (CD-1) mouse model of formalin-induced paw edema assessed as reduction in duration of nocifensive response by measuring licking/biting time at 30 mg/kg, ip pre-treated for 30 mins followed by formalin-stimulation and measured up to 5 mins; assay type: functional, organism-based
Mus musculus [17] = assay: Antidepressant activity in CD-1 mouse assessed as reduction in immobility time at 30 mg/kg, ip measured for last 4 mins of 6 mins test by forced swim test; assay type: functional, organism-based
Outline: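 Male CD-1 mice, dosed i.p. 60 min before test. Mice were placed singly in cylinders with 10 cm water at 23–25 °C. Immobility (passive floating) was scored during the final 4 min of a 6-min session. Analysis by one-way ANOVA with Dunnett versus vehicle.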

[18] = Effect on locomotor activity in Albino Swiss (CD-1) mouse at 30 mg/kg, ip; assay type: ADME, organism-based; details: in vivo; outline: as §2
Mus musculus [19] = assay: Antidepressant activity in Albino Swiss (CD-1) mouse assessed as reduction in immobility time at 30 mg/kg, ip measured for last 4 mins of 6 mins test by forced swim test relative to control; assay type: functional; parameters: scale not given: the % may be the effect or the level left
[20] = target: T1, Sodium- and chloride-dependent GABA transporter 1; assay: Inhibition of NO711 binding to mouse GAT1 expressed in human HEK293 cell line by MS binding assay

IC50 [1]	IC50 (GABA transporter 2)	IC50 (GABA transporter 4)	residual activity [13]	Compound	Activity (Mus musculus [2])	Activity (Mus musculus [4])	Activity (Mus musculus [5])	Activity [6]	Activity [7]	Activity [8]	Activity (HEK293)	Activity (Mus musculus [9])	Activity (Mus musculus [10])	Activity (Mus musculus [11])	Activity (Mus musculus [14])	Activity (Mus musculus [15])	other results
21.9 µM	15.5 µM	9.55 µM	75%	CN(CCC=C1c2ccccc2C=Cc2ccccc21)C(CCO)C(=O)NCc1ccccc1 (centres undefined)	inactive	83%	43%	Non-Toxic	Toxic	Toxic	Non-Toxic	Dose-Dependent Effect	inactive	inactive	Active	Active	Activity (Mus musculus [3]): inactive; Activity [12]: Non-Toxic
14.1 µM	4.57 µM	10.7 µM	53%	Cc1ccc(CNC(=O)C(CCO)N(C)CCC=C2c3ccccc3CCc3ccccc32)cc1 (centres undefined)	Active	83%	90%	Non-Toxic	Toxic	Toxic	Non-Toxic	–	inactive	inactive	Active	Active	Activity (Mus musculus [16]): Active; Activity (Mus musculus [17]): Active; Activity [18]: Non-Toxic
–	–	–	–	Cc1ccsc1C(=CCCN1CCC[C@@H](C(=O)O)C1)c1sccc1C [TIAGABINE]	–	–	–	–	–	–	–	59%	–	–	–	–	Activity (Mus musculus [19]): 97.4%; pKi [20]: 7.43
